In ChEMBL document CHEMBL4364322, “Protective effect of piceatannol and bioactive stilbene derivatives against hypoxia-induced toxicity in H9c2 cardiomyocytes and structural elucidation as 5-LOX inhibitors” (Eur J Med Chem, 2019):
One block for each compound: values may come before it. Calls of active or inactive are those of the source. The rule behind the calls is not given here.

Experiments:
[1] = target: T1, Polyunsaturated fatty acid 5-lipoxygenase (Homo sapiens, UniProt P09917); assay: Inhibition of human 5-LOX expressed in Escherichia coli BL21 using arachidonic acid as substrate preincubated for 15 mins followed by substrate addition by HPLC analysis
T1 sequence (P09917 whole entry): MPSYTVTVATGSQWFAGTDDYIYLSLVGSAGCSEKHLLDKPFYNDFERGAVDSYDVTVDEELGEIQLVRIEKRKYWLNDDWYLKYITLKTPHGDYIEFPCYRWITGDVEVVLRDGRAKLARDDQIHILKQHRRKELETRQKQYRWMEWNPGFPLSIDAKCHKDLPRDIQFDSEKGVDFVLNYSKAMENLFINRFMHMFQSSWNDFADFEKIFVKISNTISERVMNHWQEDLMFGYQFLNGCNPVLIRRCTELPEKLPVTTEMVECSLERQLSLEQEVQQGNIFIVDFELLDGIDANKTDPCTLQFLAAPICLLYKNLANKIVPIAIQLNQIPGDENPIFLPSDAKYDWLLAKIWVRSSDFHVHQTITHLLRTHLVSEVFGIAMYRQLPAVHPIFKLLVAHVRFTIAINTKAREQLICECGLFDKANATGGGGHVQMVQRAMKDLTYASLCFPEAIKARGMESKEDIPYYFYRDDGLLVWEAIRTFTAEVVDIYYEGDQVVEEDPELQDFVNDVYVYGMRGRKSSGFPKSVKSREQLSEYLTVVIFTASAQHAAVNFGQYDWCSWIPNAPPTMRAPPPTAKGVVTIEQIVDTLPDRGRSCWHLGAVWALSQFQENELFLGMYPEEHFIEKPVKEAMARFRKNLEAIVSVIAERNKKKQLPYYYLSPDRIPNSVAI
Summary of the method: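 Human recombinant 5-LOX was expressed in E. coli BL21 (pT3-5LO) and purified. Enzyme (0.5 µg) in PBS/EDTA was preincubated with compound 15 min at 4 °C, then warmed 30 s at 37 °C. The reaction was started with 2 mM CaCl2 plus 20 µM arachidonic acid and run 10 min at 37 °C. Products were analysed by HPLC.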

H9c2 [2] = assay: Cytoprotective activity against hypoxia-induced toxicity rat H9c2 cells assessed as increase in cell viability at 80 nM preincubated for 18 hrs followed by incubated in hypoxia for 48 hrs by MTT assay; assay type: functional
Summary of the method: (§1)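 10^4 H9c2 cells were seeded and grown 24 h at 37 °C. Compound (80 nM–20 µM) was added either 18 h before or just before 48 h hypoxia in a sealed humidified chamber (5% CO2, 95% N2). Viability was measured by MTT for about 2 h, with formazan dissolved in HCl/isopropanol and read at 570 nm. Results are % of corresponding control, triplicates.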

[3] = target: T1, Polyunsaturated fatty acid 5-lipoxygenase; assay: Inhibition of 5-LOX in human PMNL cells assessed as A23187-stimulated LTB4 production preincubated for 15 mins followed by A23187 addition and measured after 10 mins by HPLC analysis; assay type: cell-based
Summary of the method: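 Human PMNL (5×10^6 in 1 ml PBS with 1 mg/ml glucose and 1 mM CaCl2) were preincubated with compound 15 min at 37 °C. 2.5 µM A23187 was added for 10 min at 37 °C, and the reaction was stopped with methanol. 5-LOX products were analysed by HPLC.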

H9c2 [4] = assay: Cytoprotective activity against hypoxia-induced apoptosis in rat H9c2 cells assessed as early apoptotic cells at 2 uM preincubated for 18 hrs followed by incubated in hypoxia for 48 hrs by annexin V based flow cytometry; assay type: functional, cell-based
Summary of the method: (§2)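 H9c2 cells were pretreated 18 h at 2 µM, then grown under normoxia or hypoxia. Apoptotic cells were detected by flow cytometry with fluorescein-annexin V staining. The read-out is % annexin V-positive cells.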

H9c2 [5] = assay: Antioxidant activity in rat H9c2 cells assessed as hypoxia-induced RO production at 2 uM preincubated for 18 hrs followed by incubated in hypoxia for 48 hrs by DCFH-DA staining-based flow cytometric analysis( Rvb = 45 %); assay type: functional
H9c2 [6] = assay: Cytoprotective activity against hypoxia-induced toxicity rat H9c2 cells assessed as cell death at 20 uM preincubated for 18 hrs followed by incubated in hypoxia for 48 hrs by MTT assay
H9c2 [7] = assay: Cytoprotective activity against hypoxia-induced toxicity rat H9c2 cells assessed as increase in cell viability at 80 nM to 7 uM preincubated for 18 hrs followed by incubated in hypoxia for 48 hrs by MTT assay; assay type: functional; summary of the method: as §1
H9c2 [8] = assay: Antioxidant activity in rat H9c2 cells assessed as reduction in hypoxia-induced NO release at 80 nM to 2 uM preincubated for 18 hrs followed by incubated in hypoxia for 48 hrs by griess assay; assay type: functional, cell-based
Summary of the method: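 10^4 H9c2 cells were pretreated 18 h at 37 °C with 80 nM or 2 µM, then held 48 h in a hypoxic chamber. Supernatant nitrite was measured with Griess reagent (0.5% sulfanilamide, 2.5% H3PO4, 0.05% naphthylethylene diamine) for 10 min at RT. Absorbance was read at 550 nm against a sodium nitrite standard curve.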

H9c2 [9] = assay: Antioxidant activity in rat H9c2 cells assessed as increase in hypoxia-induced reduction of MnSOD expression at 2 uM preincubated for 18 hrs followed by incubated in hypoxia for 48 hrs by Western blot analysis; assay type: functional, cell-based
Summary of the method: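 H9c2 cells were pretreated 18 h at 80 nM or 2 µM, then held 48 h under hypoxia. Lysates were made in RIPA buffer with protease inhibitors and DTT, and 80 µg protein was run on 12% SDS-PAGE. Blots were probed overnight at 4 °C with anti-MnSOD, with GAPDH as internal standard. Detection was by ECL and bands were quantified by densitometry.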

H9c2 [10] = assay: Cytoprotective activity against hypoxia-induced toxicity rat H9c2 cells assessed as cell death at 20 uM incubated for 18 hrs in hypoxia measured after 48 hrs by MTT assay
H9c2 [11] = assay: Antioxidant activity in rat H9c2 cells assessed as reduction in hypoxia-induced lipid peroxidation by measuring TBARS level preincubated for 18 hrs followed by incubated in hypoxia for 48 hrs by spectrophotometry; assay type: functional, cell-based
Summary of the method: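 10^4 H9c2 cells were pretreated 18 h with 80 nM or 2 µM, then held 48 h under hypoxia. Cells were lysed in modified RIPA buffer. Lysates were mixed with 20% acetic acid (pH 3.5) and 0.78% thiobarbituric acid, heated at 95 °C for 45 min, and centrifuged. A532 was read and expressed as TBARS per µg protein. Triplicate measurements, duplicate experiments.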

H9c2 [12] = assay: Cytoprotective activity against hypoxia-induced toxicity rat H9c2 cells assessed as increase in cell viability at 80 nM to 7 uM incubated for 18 hrs in hypoxia measured after 48 hrs by MTT assay; assay type: functional; summary of the method: as §1
H9c2 [13] = assay: Cytoprotective activity against hypoxia-induced apoptosis in rat H9c2 cells assessed as early apoptotic cells at 2 uM preincubated for 18 hrs followed by incubated in hypoxia for 48 hrs by annexin V based flow cytometry (reference value: 60 %); assay type: functional; summary of the method: as §2
[14] = target: T2, Polyunsaturated fatty acid 5-lipoxygenase (Homo sapiens) (UniProt P09917); assay: Residual activity of human 5-LOX expressed in Escherichia coli BL21 using arachidonic acid as substrate at 10 uM preincubated for 15 mins followed by substrate addition by HPLC analysis relative to control
T2 sequence (whole entry): T1 sequence (P09917 whole entry)

SMILES: COc1cc(/C=C/c2ccc(OC)c(O)c2)cc(OC)c1
IC50 [1]: 5490 nM | Activity (H9c2 [2]): 25 - 35% | IC50 [3]: 5480 nM

SMILES: CC(c1cc2ccccc2s1)N(O)C(N)=O (configuration not stated)
Activity (H9c2 [4]): inactive

SMILES: COc1cc(/C=C/c2ccc(O)cc2)cc(OC)c1 [PTEROSTILBENE]
IC50 [1]: 3910 nM | Activity (H9c2 [2]): 25 - 35% | Activity (H9c2 [13]): 25% | IC50 [3]: 530 nM

SMILES: COc1ccc(/C=C/c2cc(OC)cc(OC)c2)cc1 [TRISMETHOXYRESVERATROL]
IC50 [1]: 3620 nM | Activity (H9c2 [2]): 25 - 35% | IC50 [3]: 760 nM

More lines, main results first:

IC50 [1]: 780 nM | IC50 [3]: 70 nM
SMILES: COc1cc(/C=C/c2ccc(O)c(OC)c2)cc(OC)c1
Activity (H9c2 [2]): 25 - 35%

IC50 [1]: 320 nM | IC50 [3]: 50 nM
SMILES: COc1cc(/C=C/c2ccc(O)c(O)c2)cc(OC)c1
Activity (H9c2 [2]): 25 - 35%

IC50 [1]: 1100 nM | IC50 [3]: 240 nM
SMILES: Oc1cc(O)cc(/C=C/c2ccc(O)c(O)c2)c1 [PICEATANNOL]
Activity (H9c2 [5]): 38% | cell death (H9c2 [6]): 80% | Activity (H9c2 [7]): Active | Activity (H9c2 [8]): Active | Activity (H9c2 [9]): Active | cell death (H9c2 [10]): 80% | Activity (H9c2 [4]): inactive | Activity (H9c2 [11]): Dose-dependent effect | Activity (H9c2 [12]): Active

IC50 [3]: 4900 nM | residual activity [14]: 63.4%
SMILES: Oc1ccc(/C=C/c2cc(O)cc(O)c2)cc1 [RESVERATROL]
cell death (H9c2 [6]): 80% | Activity (H9c2 [7]): 95% | Activity (H9c2 [8]): Active | Activity (H9c2 [9]): Active | cell death (H9c2 [10]): 80% | Activity (H9c2 [11]): Dose-dependent effect | Activity (H9c2 [12]): 95%
